Values after ≈ are worked out from the molar mass of the structure shown.
Experiments:
[1] = system: Mycobacterium tuberculosis; experiment: Growth inhibition of Mycobacterium bovis BCG infected in PBMC assessed as decrease in [3H]-uridine incorporation at <= IC20 after 72 hrs by microbeta scintillation counting analysis; assay type: functional, variant bovis BCG
In short: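 PBMCs at 1.5x10^4/well; non-adherent cells are washed off after 24 h. Adherent monocytes are cultured 6 days, then infected with BCG at MOI 3 for 4 h and washed three times. Drugs are added at concentrations at or below the THP-1 IC20 for 72 h.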

[2] = system: Mycobacterium tuberculosis; experiment: Antimycobacterial activity against Mycobacterium bovis BCG; assay type: functional; settings: variant bovis BCG

Row | Structure (SMILES) | growth inhibition (GI) [1] [%] | MIC [2] [µM]
1 | O=C(NNCCCN1CCC(N2c3ccccc3Sc3ccc(Cl)cc32)CC1)c1ccncc1 | >90 | 1 (≈ 0.494 µg/mL)
2 | O=C(NNCCCN1c2ccccc2Sc2ccccc21)c1ccccc1 | 40 | 26.6 (≈ 9.99 µg/mL)
3 | O=C(NNCCCN1c2ccccc2Sc2ccc(Cl)cc21)c1ccccc1 | 40 | 12.2 (≈ 5 µg/mL)
4 | O=C(NNCCCN1c2ccccc2Sc2ccc(Cl)cc21)c1ccncc1 | >90 | 2.44 (≈ 1 µg/mL)
5 | O=C(NNCCCN1c2ccccc2Sc2ccccc21)c1ccncc1 | >90 | 13.3 (≈ 5.01 µg/mL)
6 | O=C(NNCCCN1c2ccccc2CCc2ccccc21)c1ccncc1 | >90 | 13.4 (≈ 5 µg/mL)
7 | CN(C)CCCN1c2ccccc2Sc2ccc(Cl)cc21 [CHLORPROMAZINE] | 40 | 4 (≈ 1.28 µg/mL)
8 | NNC(=O)c1ccncc1 [ISONIAZID] | >90 | 0.015 (≈ 0.00206 µg/mL)
